Assay results as given in ChEMBL document CHEMBL1126137, “Structure-function studies in a series of carboxyl-terminal octapeptide analogues of anaphylatoxin C5a” (J Med Chem, 1992).
Where a SMILES comes first, the peptide text is derived from it. [ ]: non-standard residue; d: D form. Cha = N[C@@H](CC1CCCCC1)C(=O)O; Nle = CCCC[C@H](N)C(=O)O

Tests used:
[1] = Compound was evaluated for its ability to stimulate polymorphonuclear leukocyte (PMNL) chemokinetic migration; assay type: functional, Homo sapiens
Procedure, shortened: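 Human blood PMNL from density-gradient centrifugation, with hypotonic red-cell lysis and three washes. Cells at 2×10^8/mL in 0.3% agarose, set as 1-μL droplets, chilled 10 min on ice, then overlaid with buffer ± stimulus. Buffer: Earle's salts, 20 mM HEPES pH 7.0, 0.25% gelatin. Run 2 h at 37 °C. Migration from droplet edge, minus buffer control, as % of peak rC5a response. Dose-response dosing.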

[2] = target: T1, C5a anaphylatoxin chemotactic receptor 1 (Homo sapiens, UniProt P21730); test: Ability to inhibit the binding of […] to polymorphonuclear leukocyte (PMNL) membrane receptor
T1 sequence (P21730 whole entry): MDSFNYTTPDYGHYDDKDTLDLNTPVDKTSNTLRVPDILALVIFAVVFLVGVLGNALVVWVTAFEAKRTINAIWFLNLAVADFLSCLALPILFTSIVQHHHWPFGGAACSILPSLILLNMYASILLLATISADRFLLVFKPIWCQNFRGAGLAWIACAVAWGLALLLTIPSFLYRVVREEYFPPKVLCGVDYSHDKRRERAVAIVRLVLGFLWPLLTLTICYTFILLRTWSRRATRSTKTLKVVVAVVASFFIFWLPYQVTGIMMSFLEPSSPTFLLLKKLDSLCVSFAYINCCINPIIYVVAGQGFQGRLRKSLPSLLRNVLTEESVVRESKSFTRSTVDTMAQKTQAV
Procedure, shortened: (§1)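 Competition for radioiodinated C5a binding to human PMNL membranes, isolated by nitrogen cavitation and Percoll gradient. Tracer made by glucose oxidase-lactoperoxidase iodination and affinity-purified. Buffered balanced salts (pH 7.0), 0.25% gelatin, protease inhibitors, 50–250 pM 125I-C5a, 5–20 μg/mL membranes. 60 min, ambient temperature, filtration. IC50 from linear regression; Ki by Cheng–Prusoff. Single-point lines give percent inhibition at 1 mM peptide.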

[3] = target: T2, C5a anaphylatoxin chemotactic receptor 1 (Homo sapiens) (UniProt P21730); test: Compound was evaluated for its ability to inhibit the binding of […] to polymorphonuclear leukocyte (PMNL) membrane receptor at 1 mM concentration.; procedure, shortened: as §1
T2 sequence (whole entry): T1 sequence (P21730 whole entry)

Compound	Efficacy [1] [%]	Ki [2] [µM]	inhibition [3] [%]
Ac-HKDMQLGR-OH	107		
CC(=O)N[C@@H](Cc1c[nH]cn1)C(=O)N[C@@H](CCCCN)C(=O)N[C@@H](CC(=O)O)C(=O)N[C@@H](CC1CCCCC1)C(=O)N[C@@H](CC1CCCCC1)C(=O)N[C@@H](CC1CCCCC1)C(=O)NCC(=O)N[C@@H](CCCN=C(N)N)C(=O)O (Ac-HKD[Cha][Cha][Cha]GR-OH)	75	25	
CC(=O)N[C@@H](Cc1c[nH]cn1)C(=O)N[C@@H](CCCCN)C(=O)N[C@@H](CC(=O)O)C(=O)N[C@@H](CC1CCCCC1)C(=O)N[C@@H](CC1CCCCC1)C(=O)N[C@@H](CC1CCCCC1)C(=O)N[C@H](C)C(=O)N[C@@H](CCCN=C(N)N)C(=O)O	67	10	
CC(=O)N[C@@H](Cc1c[nH]cn1)C(=O)N[C@@H](CCCCN)C(=O)N[C@@H](CC(=O)O)C(=O)N[C@@H](Cc1ccccc1)C(=O)N[C@@H](Cc1ccccc1)C(=O)N[C@@H](Cc1ccccc1)C(=O)N[C@H](C)C(=O)N[C@@H](CCCN=C(N)N)C(=O)O	109	750	
CC(=O)N[C@@H](Cc1c[nH]cn1)C(=O)N[C@@H](CCCCN)C(=O)N[C@@H](CC(=O)O)C(=O)N[C@@H](Cc1ccc(O)cc1)C(=O)N[C@@H](Cc1ccc(O)cc1)C(=O)N[C@@H](Cc1ccc(O)cc1)C(=O)N[C@H](C)C(=O)N[C@@H](CCCN=C(N)N)C(=O)O			< 20
CCCC[C@H](NC(=O)[C@H](CCCC)NC(=O)[C@H](CCCC)NC(=O)[C@H](CC(=O)O)NC(=O)[C@H](CCCCN)NC(=O)[C@H](Cc1c[nH]cn1)NC(C)=O)C(=O)NCC(=O)N[C@@H](CCCN=C(N)N)C(=O)O (Ac-HKD[Nle][Nle][Nle]GR-OH)		210	
CSCC[C@H](NC(=O)[C@H](CC(=O)O)NC(=O)[C@H](CCCCN)NC(=O)[C@H](Cc1c[nH]cn1)NC(C)=O)C(=O)N[C@@H](CCC(N)=O)C(=O)N[C@@H](CC1CCCCC1)C(=O)NCC(=O)N[C@@H](CCCN=C(N)N)C(=O)O (Ac-HKDMQ[Cha]GR-OH)			30
CCC[C@H](NC(=O)[C@H](CC1CCCCC1)NC(=O)[C@H](CC1CCCCC1)NC(=O)[C@H](CC(=O)O)NC(=O)[C@H](CCCCN)NC(=O)[C@H](Cc1c[nH]cn1)NC(C)=O)C(=O)N[C@H](C)C(=O)N[C@@H](CCCN=C(N)N)C(=O)O	55	5.3	
CC[C@H](C)[C@H](NC(=O)[C@H](CC1CCCCC1)NC(=O)[C@H](CC1CCCCC1)NC(=O)[C@H](CC(=O)O)NC(=O)[C@H](CCCCN)NC(=O)[C@H](Cc1c[nH]cn1)NC(C)=O)C(=O)N[C@H](C)C(=O)N[C@@H](CCCN=C(N)N)C(=O)O	56	2	
CC(=O)N[C@@H](Cc1c[nH]cn1)C(=O)NC(CCCCN)C(=O)N[C@@H](CC(=O)O)C(=O)NC(CC1CCCCC1)C(=O)N[C@H](CC1CCCCC1)C(=O)N[C@@H](CC(C)C)C(=O)N[C@H](C)C(=O)N[C@@H](CCCN=C(N)N)C(=O)O (single isomer, unassigned)	71	600	
CC(=O)N[C@@H](Cc1c[nH]cn1)C(=O)N[C@@H](CCCCN)C(=O)N[C@@H](CC(=O)O)C(=O)N[C@@H](CC1CCCCC1)C(=O)N[C@@H](CC1CCCCC1)C(=O)N[C@@H](CC(C)C)C(=O)N[C@H](C)C(=O)N[C@@H](CCCN=C(N)N)C(=O)O	57	2.9	
CC(=O)N[C@@H](Cc1c[nH]cn1)C(=O)N[C@@H](CCCCN)C(=O)N[C@@H](CC(=O)O)C(=O)N[C@@H](CC1CCCCC1)C(=O)N[C@H](CC1CCCCC1)C(=O)N[C@@H](CC(C)C)C(=O)N[C@H](C)C(=O)N[C@@H](CCCN=C(N)N)C(=O)O			26
CC(=O)N[C@@H](Cc1c[nH]cn1)C(=O)N[C@@H](CCCCN)C(=O)N[C@@H](CC(=O)O)C(=O)N[C@@H](CC1CCCCC1)C(=O)N[C@@H](CC1CCCCC1)C(=O)N[C@H](C(=O)N[C@H](C)C(=O)N[C@@H](CCCN=C(N)N)C(=O)O)C(C)C	60	1.6	
